In brackets after ≈: the same amount, converted by molar mass. Values belong to the compound of their own block, whether it stands above or below them. Activity calls are given as the source filed them. The calls are words filed in the database; no cut-off is given here.
Assays:
Rattus norvegicus = species on record: Rattus norvegicus; experiment: Antiobesity activity in rat assessed as suppression of postprandial triglyceride levels; assay type: functional
Homo sapiens = experiment: Antiobesity activity in high fat-fed human assessed as suppression of postprandial plasma triglyceride level compound administered as single oral dose; assay type: functional
Method in brief: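 Randomized, double-blind, placebo-controlled single ascending dose study in overweight or obese healthy adults aged 18-55. Single oral doses of 5-600 mg (n = 8 per dose) or placebo (n = 12) were given. About 1 h after dosing, subjects ate a ~1000 kcal, 55% fat test meal, and plasma triglycerides were compared against an untreated baseline meal test monitored for 9 h.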

Canis familiaris [1] = experiment: Antiobesity activity in fasted Beagle dog assessed as postprandial triglyceride AUC in plasma at 1 mg/kg administered via oral gavage prior to 30 mins of […] measured after 4 hrs (reference value: 35400 +/- 8863 mg/dL.min); assay type: functional, organism-based; design: dose 1 mg/kg, time < 4 hr; details: Canis lupus familiaris
[2] = Ratio of IC50 for DGTA1 in mouse C2C12 cells to IC50 for recombinant human His6-tagged DGAT1; assay type: cell-based
Method in brief: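 Ratio of the C2C12 cellular IC50 to the enzymatic IC50. Enzyme assay: Sf9 membranes expressing human His6-DGAT1 with 50 µM diolein and 50 µM oleoyl-CoA in 50 mM HEPES pH 7.5, 5 mM MgCl2 and 10% ethanol, 30 min at room temperature. Triolein was read by LC-MS/MS, with a 10-point, 3-fold dose response run in duplicate.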

[3] = Permeability across basolateral to apical side in human Caco2 cells; assay type: ADME, cell-based; details: Caco-2, read-out: permeability
Method in brief: (§1)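 Caco-2 monolayer permeability was measured in the A-B and B-A directions, and the efflux ratio was taken as B-A/A-B.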

[4] = Half life in Sprague-Dawley rat at 1 mg/kg, iv by LC/MS/MS analysis; assay type: ADME, organism-based; details: in vivo
Method in brief: (§2)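 Male Sprague-Dawley rats, 200-300 g, dosed iv (n = 2) or po (n = 3) as solutions in NMP/PG or PEG400/ETPGS vehicles. Blood was taken from a jugular vein catheter at 0.083 (iv only), 0.25, 0.5, 1, 2, 4, 6 and 8 h into EDTA tubes, and plasma was analysed by LC-MS/MS. Values are means ± SD.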

[5] = Permeability across apical to basolateral side in human Caco2 cells; assay type: ADME, cell-based; details: Caco-2, read-out: permeability; method in brief: as §1
[6] = Tmax in Sprague-Dawley rat 5 mg/kg, po by LC/MS/MS analysis; assay type: ADME, organism-based; details: in vivo; method in brief: as §2
[7] = AUC (0 to 8 hrs) in Sprague-Dawley rat at 1mg/kg, iv by LC/MS/MS analysis; assay type: ADME, organism-based; design: time < 8 hr, dose 1 mg/kg, route intravenous; details: in vivo; method in brief: as §2
[8] = target: T1, Diacylglycerol O-acyltransferase 1 (Mus musculus, UniProt Q9Z2A7); experiment: Inhibition of DGTA1 in mouse C2C12 cells assessed as inhibition of triglyceride formation after 2 hrs by LC/MS/MS analysis; assay type: cell-based
T1 sequence (Q9Z2A7 whole entry): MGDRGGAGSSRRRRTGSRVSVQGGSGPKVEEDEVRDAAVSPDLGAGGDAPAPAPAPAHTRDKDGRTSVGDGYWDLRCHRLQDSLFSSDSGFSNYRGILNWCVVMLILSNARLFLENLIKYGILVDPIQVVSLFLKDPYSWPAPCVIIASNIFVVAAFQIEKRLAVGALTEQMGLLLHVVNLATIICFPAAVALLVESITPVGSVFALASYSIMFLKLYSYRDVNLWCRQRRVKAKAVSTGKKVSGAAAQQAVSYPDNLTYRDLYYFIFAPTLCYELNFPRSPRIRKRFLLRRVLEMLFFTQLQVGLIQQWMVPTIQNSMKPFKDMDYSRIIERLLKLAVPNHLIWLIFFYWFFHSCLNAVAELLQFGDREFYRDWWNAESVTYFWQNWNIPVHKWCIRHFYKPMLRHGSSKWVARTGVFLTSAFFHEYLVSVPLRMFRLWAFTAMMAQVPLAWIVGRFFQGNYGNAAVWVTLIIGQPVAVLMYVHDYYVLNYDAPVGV
Method in brief: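 C2C12 cells were seeded in DMEM with 5 mM glucose and 10% FBS for 18 h at 37 °C. Medium was then replaced with DMEM, 5 mM glucose and 250 µM oleate-BSA plus inhibitor (0.5% DMSO final) for 2 h at 37 °C. Cells were extracted with butanol containing tripalmitolein internal standard and triglyceride was read by LC-MS/MS. An 11-point, 3-fold dose response was run in quadruplicate.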

[9] = AUC (0 to 8 hrs) in Sprague-Dawley rat at 5 mg/kg, po by LC/MS/MS analysis; assay type: ADME, organism-based; design: dose 5 mg/kg, time < 8 hr, route oral; details: in vivo; method in brief: as §2
[10] = Volume of distribution at steady state in Sprague-Dawley rat at 1 mg/kg, iv by LC/MS/MS analysis; assay type: ADME, organism-based; details: in vivo, read-out: Vdss; method in brief: as §2
[11] = Oral bioavailability in Sprague-Dawley rat at 5 mg/kg by LC/MS/MS analysis; assay type: ADME, organism-based; details: in vivo; method in brief: as §2
[12] = Cmax in Sprague-Dawley rat at 5 mg/kg, po by LC/MS/MS analysis; assay type: ADME, organism-based; design: dose 5 mg/kg, route oral; details: in vivo; method in brief: as §2
[13] = Clearance in Sprague-Dawley rat at 1 mg/kg, iv by LC/MS/MS analysis; assay type: ADME, organism-based; details: in vivo; method in brief: as §2
[14] = Drug level in dog hepatocytes treated with [3H]-3-(4-(6-(5-(4-Methoxyphenyl)-1,3,4-oxadiazol-2-yl)-1H-benzo[d]imidazol-2-yl)-3,5-dimethylphenyl)-2,2-dimethylpropanoic acid at 12.5 uM after 18 hrs; assay type: ADME, cell-based, Canis lupus familiaris, Hepatocyte
Method in brief: (§3)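 [3H]-labelled compound (12.5 µM) was incubated for 18 h with rat, dog, monkey or human hepatocytes, and metabolites were profiled.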

[15] = Drug level in human hepatocytes treated with [3H]-3-(4-(6-(5-(4-Methoxyphenyl)-1,3,4-oxadiazol-2-yl)-1H-benzo[d]imidazol-2-yl)-3,5-dimethylphenyl)-2,2-dimethylpropanoic acid at 12.5 uM after 18 hrs; assay type: ADME, cell-based, Hepatocyte; method in brief: as §3
[16] = Drug level in monkey hepatocytes treated with [3H]-3-(4-(6-(5-(4-Methoxyphenyl)-1,3,4-oxadiazol-2-yl)-1H-benzo[d]imidazol-2-yl)-3,5-dimethylphenyl)-2,2-dimethylpropanoic acid at 12.5 uM after 18 hrs; assay type: ADME, cell-based, Macaca mulatta, Hepatocyte; details: rhesus monkey; method in brief: as §3
[17] = Drug level in rat hepatocytes treated with [3H]-3-(4-(6-(5-(4-Methoxyphenyl)-1,3,4-oxadiazol-2-yl)-1H-benzo[d]imidazol-2-yl)-3,5-dimethylphenyl)-2,2-dimethylpropanoic acid at 12.5 uM after 18 hrs; assay type: ADME, cell-based, Hepatocyte; method in brief: as §3
[18] = AUC (0 to 24 hrs) in dog plasma at 5 mg/kg, po after 24 hrs; assay type: ADME, organism-based, Canis lupus familiaris; design: time < 24 hr, dose 5 mg/kg, route oral
Canis familiaris [19] = experiment: Antiobesity activity in high fat diet-fed dog assessed as reduction in body weight gain at 5 mg/kg, po qd administered via gelatin capsule after 21 days relative to vehicle control; design: scale not given: the % may be the effect or the level left
[20] = Plasma concentration in high fat diet-fed dog at 5 mg/kg, po administered via gelatin capsule after 90 mins
Plasma = experiment: Unbound concentration in dog plasma at 5 mg/kg, po after 24 hrs; assay type: ADME, organism-based, Canis lupus familiaris; details: in vivo
[21] = Protein binding in dog plasma at 5 mg/kg, po after 24 hrs; assay type: ADME, organism-based, Canis lupus familiaris; details: read-out: PPB (converted)
[22] = Plasma concentration in high fat diet-fed dog at 5 mg/kg, po qd administered via gavage measured after twenty-ninth dose; assay type: ADME, organism-based, Canis lupus familiaris
[23] = Oral bioavailability in Sprague-Dawley rat at 3 mg/kg by LC/MS/MS analysis; assay type: ADME, organism-based; details: in vivo; method in brief: as §2
[24] = AUC (0 to 8 hrs) in Sprague-Dawley rat at 3 mg/kg, po by LC/MS/MS analysis; assay type: ADME, organism-based; design: dose 3 mg/kg, time < 8 hr, route oral; details: in vivo; method in brief: as §2
[25] = Tmax in Sprague-Dawley rat 3 mg/kg, po by LC/MS/MS analysis; assay type: ADME, organism-based; details: in vivo; method in brief: as §2
[26] = Cmax in Sprague-Dawley rat at 3 mg/kg, po by LC/MS/MS analysis; assay type: ADME, organism-based; design: dose 3 mg/kg, route oral; details: in vivo; method in brief: as §2
[27] = Solubility of the compound at pH 6.8 after 24 hrs; assay type: physicochemical; details: buffer
Method in brief: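 Solubility was measured in pH 6.8 buffer after 24 h incubation.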

- Papp B→A [3]: 14.1 ×10⁻⁶ cm/s
- half-life [4]: 102 min
- Papp A→B [5]: 1.4 ×10⁻⁶ cm/s
- Tmax [6]: 24 min
- AUC(0-t) at 8 h [7]: 5.23 µM·h
- IC50 [8]: 913 nM
- AUC(0-t) at 8 h [9]: 0.405 µM·h
- Vd [10]: 0.4 L/kg
- bioavailability [11]: 2%
- Cmax [12]: 333 nM
- clearance [13]: 6.9 mL/min/kg
Compound: Cc1cc(CCC(=O)O)cc(C)c1-c1nc2ccc(C(=O)Nc3ccc4ccccc4n3)cc2[nH]1

- Drug metabolism [14]: Metabolite_Detected
- Drug metabolism [15]: Metabolite_Detected
- Drug metabolism [16]: Metabolite_Detected
- Drug metabolism [17]: Metabolite_Detected
Compound: COc1ccc(-c2nnc(-c3ccc4nc(-c5c(C)cc(CC(C)(C)C(=O)O[C@@H]6O[C@H](C(=O)O)[C@@H](O)[C@H](O)[C@H]6O)cc5C)[nH]c4c3)o2)cc1

- Papp B→A [3]: 12.4 ×10⁻⁶ cm/s
- bioavailability [23]: 23%
- half-life [4]: 48 min
- Papp A→B [5]: 3.5 ×10⁻⁶ cm/s
- AUC(0-t) at 8 h [24]: 4.23 µM·h
- solubility at 24 h [27]: 8 µM (≈ 3.94 µg/mL)
- Tmax [25]: 30 min
- AUC(0-t) at 8 h [7]: 6.11 µM·h
- IC50 [8]: 954 nM
- Vd [10]: 0.4 L/kg
- Cmax [26]: 1720 nM
- clearance [13]: 5.5 mL/min/kg
Compound: Cc1cc(CC(C)(C)C(=O)O)cc(C)c1-c1nc2ccc(C(=O)Nc3ccc4ccccc4n3)cc2[nH]1

- Drug metabolism [14]: Metabolite_Detected
- Drug metabolism [15]: Metabolite_Detected
- Drug metabolism [16]: Metabolite_Detected
- Drug metabolism [17]: Metabolite_Detected
Compound: Cc1cc(CC(C)(C)C(=O)O)cc(C)c1-c1nc2ccc(-c3nnc(-c4ccc(O)cc4)o3)cc2[nH]1

Further lines, the compound ahead of its results:

Compound: COc1ccc(-c2nnc(-c3ccc4nc(-c5c(C)cc(CC(C)(C)C(=O)O)cc5C)[nH]c4c3)o2)cc1
- Activity (Rattus norvegicus): Active
- Activity (Homo sapiens): Dose-dependent effect
- AUC (Canis familiaris [1]): 308000 ng·h/mL
- Ratio IC50 [2]: 9

Compound: Cc1cc(CCC(=O)O)cc(C)c1-c1nc2ccc(C(=O)Nc3ccc(C(C)(C)C)cc3)cc2[nH]1
- Ratio IC50 [2]: 10

Compound: COc1ccc(-c2nnc(-c3ccc4nc(-c5c(C)cc(CC(C)(C)C(=O)O)cc5C)[nH]c4c3)o2)cc1.[Na+]
- AUC(0-t) at 24 h [18]: 5.27 µM·h
- Activity (Canis familiaris [19]): 11%
- concentration at 1.5 h [20]: 738 nM
- Cp(f) (Plasma): 2 nM
- fraction unbound at 24 h [21]: 0.009
- concentration at 29 days [22]: 930 nM

Compound: COc1ccc(-c2nnc(-c3ccc4nc(-c5c(C)cc(CCC(=O)O)cc5C)[nH]c4c3)o2)cc1
- Papp B→A [3]: 9.2 ×10⁻⁶ cm/s
- bioavailability [23]: 2%
- half-life [4]: 96 min
- Papp A→B [5]: 1.4 ×10⁻⁶ cm/s
- AUC(0-t) at 8 h [24]: 0.103 µM·h
- Tmax [25]: 30 min
- AUC(0-t) at 8 h [7]: 1.69 µM·h
- IC50 [8]: 181 nM
- Vd [10]: 0.7 L/kg
- Cmax [26]: 40 nM
- clearance [13]: 21 mL/min/kg

Reference: ChEMBL document CHEMBL4014326, “Discovery of an Orally Bioavailable Benzimidazole Diacylglycerol Acyltransferase 1 (DGAT1) Inhibitor That Suppresses Body Weight Gain in Diet-Induced Obese Dogs and Postprandial Triglycerides in Humans” (J Med Chem, 2017)
